Assay results published in ChEMBL document CHEMBL1671680, “Pradimicin S, a highly soluble nonpeptidic small-size carbohydrate-binding antibiotic, is an anti-HIV drug lead for both microbicidal and systemic use” (Antimicrob Agents Chemother, 2010).
Active and inactive are the calls of the source. The calls are words filed in the database; no cut-off is given here.

How the values were obtained:
[1] = system: PBMC; experiment: Immunostimulatory activity against human PBMC assessed as IL-4 production at 21 uM after 72 hrs; type: functional, cell-based
Method in brief: (§1)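 Unstimulated PBMCs and PHA-blasts from three donors, in three independent experiments, cultured with test compound at 20 μg/ml (21 or 22 μM). Supernatants collected after 72 h. The cytokine profile was read on a Bio-Plex 27-plex human cytokine bead immunoassay, using beads coupled to cytokine-specific monoclonal antibodies and run per the kit instructions.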

[2] = system: Human immunodeficiency virus 2; experiment: Antiviral activity against X4 tropic HIV-2 BV-5061 W infected in human PBMC assessed as inhibition of viral replication […] by ELISA; type: functional, organism-based; details: Human immunodeficiency virus 2, BV-5061
Method in brief: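 PHA-stimulated (2 μg/ml, 3 days) donor PBMC blasts seeded at 0.5 × 10^6 cells/well with compound dilutions in RPMI 1640 + 10% FCS + IL-2 (25 U/ml); virus added at 250 pg p24 or p27/ml final; supernatant p24 (HIV-1) or p27 (HIV-2) antigen measured by ELISA at day 12; EC50 from antigen reduction.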

[3] = system: Human immunodeficiency virus 1; experiment: Antiviral activity against compound pretreated HIV-1 3B isolate 42 harboring gp120 mutant infected in human CEM cells assessed as inhibition of virus-induced cytopathicity after 3 to 4 days by microscopic analysis; type: functional, organism-based; details: Human immunodeficiency virus 1, 3B isolate 42, CCRF-CEM
Method in brief: (§2)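 CEM or C8166 cells at 5 × 10^5/ml infected with HIV-1 at 100 CCID50 per ml, then mixed 1:1 with compound dilutions and held at 37°C for 3–4 days. Giant cells were counted microscopically at ×100 against untreated infected cultures. EC50 is the concentration cutting syncytium formation by 50%.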

[4] = system: Human immunodeficiency virus 1; experiment: Ratio of EC90 to EC50 for X4 tropic HIV-1 group O isolate BCF06 infected in human PBMC; type: functional
Method in brief: (§3)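 PBMCs from healthy donors were PHA-stimulated (2 μg/ml, 3 days, 37°C), then seeded at 0.5 × 10^6 per well with compound dilutions in RPMI 1640 with 10% FCS and IL-2 (25 U/ml). Virus was added at 250 pg p24 or p27/ml final. On day 12, supernatant HIV-1 p24 or HIV-2 p27 was measured by ELISA, giving EC50 and EC90.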

[5] = system: Human immunodeficiency virus 1; experiment: Antiviral activity against X4 tropic HIV-1 group O isolate BCF06 infected in human PBMC assessed as inhibition of viral replication […] by ELISA; type: functional, organism-based; details: Human immunodeficiency virus 1, group O isolate BCF06
Method in brief: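 PBMCs from healthy donors were stimulated with PHA (2 μg/ml) for 3 days, then seeded at 0.5 × 10^6 cells/well in RPMI 1640 with 10% FCS, IL-2 (25 U/ml) and compound. Virus was added at a final 250 pg p24/ml. Supernatant was taken at day 12 for p24 antigen ELISA.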

[6] = system: PBMC; experiment: Immunostimulatory activity against human PBMC assessed as VEGF production at 21 uM after 72 hrs; type: functional, cell-based; method in brief: as §1
[7] = system: Human immunodeficiency virus 1; experiment: Antiviral activity against compound pretreated X4 tropic HIV-1 3B infected in human Raji cells expressing DC-SIGN gene assessed as prevention of syncytium formation between persistently HIV-1 3B-infected Raji cells and uninfected human C8166 cells after 42 hrs by microscopic analysis; type: functional, organism-based; details: Human immunodeficiency virus 1, 3B
Method in brief: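 Compound-pretreated virus captured by Raji/DC-SIGN cells for 60 min at 37°C, washed, then 200 μl mixed with 2 × 10^5 C8166 cells (further 5-fold dilution) and incubated 36–48 h at 37°C; syncytium formation scored microscopically.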

[8] = system: Human immunodeficiency virus 2; experiment: Antiviral activity against HIV-2 ROD infected in human CEM cells assessed as inhibition of virus-induced cytopathicity after 3 to 4 days by microscopic analysis; type: functional, organism-based; details: Human immunodeficiency virus 2, ISOLATE ROD, CCRF-CEM
Method in brief: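 CEM cells (5 × 10^5/ml) infected at 100 CCID50/ml, mixed 1:1 with compound dilutions, incubated 3–4 days at 37°C; giant cells counted microscopically against untreated infected controls; EC50 is the concentration preventing syncytium formation by 50%.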

[9] = system: Human immunodeficiency virus 1; experiment: Antiviral activity against HIV-1 3B infected in human HUT78 cells assessed as prevention of syncytium formation between persistently HIV-1 3B-infected HUT-78 cells and uninfected SupT1 cells compound preexposed to high temperature after 3 to 4 days by ELISA; type: functional, organism-based; details: SUP-T1
[10] = system: PBMC; experiment: Immunostimulatory activity against human PBMC assessed as suppression of IL-13 production at 21 uM after 72 hrs; type: functional; method in brief: as §1
[11] = system: PBMC; experiment: Immunostimulatory activity against human PBMC assessed as MIP-1beta production at 21 uM after 72 hrs; type: functional, cell-based; method in brief: as §1
[12] = system: PBMC; experiment: Immunostimulatory activity against human PBMC assessed as suppression of IL-9 production at 21 uM after 72 hrs; type: functional; method in brief: as §1
[13] = Antiviral activity against SIV mac251 infected in human Raji cells expressing DC-SIGN gene assessed as prevention of syncytium formation between persistently […]-infected Raji cells and uninfected human C8166 cells after 60 mins by ELISA; type: functional, cell-based, Simian immunodeficiency virus - mac; details: Simian immunodeficiency virus, 251, Raji, 1 h
[14] = system: PBMC; experiment: Immunostimulatory activity against human PBMC assessed as IL-9 production at 22 uM after 72 hrs; type: functional, cell-based; method in brief: as §1
[15] = system: PBMC; experiment: Immunostimulatory activity against human PBMC assessed as IL-2 production at 22 uM after 72 hrs; type: functional, cell-based; method in brief: as §1
[16] = system: PBMC; experiment: Immunostimulatory activity against human PBMC assessed as IL-15 production at 21 uM after 72 hrs; type: functional, cell-based; method in brief: as §1
[17] = system: Human immunodeficiency virus 1; experiment: Ratio of EC90 to EC50 for X4 tropic HIV-1 3B infected in human PBMC; type: functional; method in brief: as §3
[18] = system: Human immunodeficiency virus 1; experiment: Antiviral activity against HIV-1 3B infected in human C8166 cells assessed as inhibition of virus-induced cytopathicity after 3 to 4 days by microscopic analysis; type: functional, organism-based; details: Human immunodeficiency virus 1, 3B; method in brief: as §2
[19] = system: Human immunodeficiency virus 1; experiment: Binding affinity to HIV-1 3B gp120 assessed as association rate constant after 6 mins by SPR analysis in presence of 10 mM CaCl2
[20] = system: PBMC; experiment: Immunostimulatory activity against human PBMC assessed as suppression of IL-13 production at 22 uM after 72 hrs; type: functional; method in brief: as §1
[21] = Cytotoxicity against human HeLa cells after 3 to 4 days; type: cell-based
Method in brief: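 Cells seeded at 20,000–75,000 per well with compound dilutions, incubated 3–4 days at 37°C, and counted on a Coulter particle counter; CC50 is the concentration inhibiting proliferation by 50%.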

[22] = Binding affinity to HIV-1 HXB2 gp41 assessed as dissociation rate constant after 6 mins by SPR analysis in presence of 10 mM CaCl2; set-up: species or system Human immunodeficiency virus 1
[23] = system: PBMC; experiment: Immunostimulatory activity against human PBMC assessed as IL1-beta production at 22 uM after 72 hrs; type: functional, cell-based; method in brief: as §1
[24] = Antiviral activity against SIV mac251 infected in human MT4 cells assessed as inhibition of virus-induced cytopathicity after 7 days by trypan blue staining; type: functional, cell-based, Simian immunodeficiency virus - mac; details: Simian immunodeficiency virus, 251, MT4, 168 h
Method in brief: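 MT-4 cells (5 × 10^5/ml) infected with SIV at 100 CCID50/ml, mixed 1:1 with compound dilutions, incubated at 37°C; viable cells in infected and mock-infected cultures counted by trypan blue; EC50 and CC50 are concentrations reducing viable cell number by 50% in each.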

| Structure (SMILES) | Activity [1] | EC50 [2] | EC50 [3] | Ratio [4] | EC50 [5] | Activity [6] | EC50 [7] | EC50 [8] | Activity [9] | fold change (FC) [10] | Activity [11] | fold change (FC) [12] | IC50 [13] | Activity [14] | Activity [15] | Activity [16] | Ratio [17] | EC50 [18] | Ka [19] | fold change (FC) [20] | other results |
| --- | --- | --- | --- | --- | --- | --- | --- | --- | --- | --- | --- | --- | --- | --- | --- | --- | --- | --- | --- | --- | --- |
| CN[C@@H]1[C@H](O[C@@H]2O[C@H](CO)[C@@H](O)[C@H](OS(=O)(=O)O)[C@H]2O)[C@@H](O)[C@H](O[C@H]2c3cc(C)c(C(=O)N[C@H](C)C(=O)O)c(O)c3-c3c(cc4c(c3O)C(=O)c3cc(OC)cc(O)c3C4=O)[C@@H]2O)O[C@@H]1C [PRADIMICIN S] | inactive | 3.1 µM | > 50 µM | 2 | 4.4 µM | inactive | 7.1 µM | 9.6 µM | Active | 2 | inactive | 2 | 16 µM | inactive | inactive | inactive | 2 | 5.1 µM | 1.27 ×10⁴ /M/s | 2 | CC50 [21]: > 230 µM; Kd [22]: 2.71 ×10⁻² /s; Activity [23]: inactive; EC50 [24]: 8.1 µM |
| CN[C@@H]1[C@H](O[C@@H]2OC[C@@H](O)[C@H](O)[C@H]2O)[C@@H](O)[C@H](O[C@H]2c3cc(C)c(C(=O)N[C@H](C)C(=O)O)c(O)c3-c3c(cc4c(c3O)C(=O)c3cc(OC)cc(O)c3C4=O)[C@@H]2O)O[C@@H]1C [PRADIMICIN A] | inactive | 4.3 µM | > 50 µM | 2 | 1.6 µM | inactive | 3.4 µM | 5.2 µM | Active | 2 | inactive | 2 | 16 µM | inactive | inactive | inactive | 2 | 2.6 µM | 1.49 ×10⁴ /M/s | 2 | CC50 [21]: > 50 µM; Kd [22]: 2.91 ×10⁻² /s; Activity [23]: inactive; EC50 [24]: 5 µM |
